Assay results published in ChEMBL document CHEMBL1649579, “A novel tryptophanyl-tRNA synthetase gene confers high-level resistance to indolmycin” (2009).
Values after ≈ are worked out from the molar mass of the structure shown.

Key:
Format in all cases: functional
Streptomyces coelicolor [1] = assay: Ratio of MIC for Streptomyces coelicolor B725 harboring trpRS2 G(-13)T locus to MIC for Streptomyces coelicolor B725
Method in brief: (§1)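 Fold increase is the indolmycin MIC of each construct-bearing B725 strain (ermE* promoter) divided by the MIC of the parent trpRS1-null B725. Both MICs come from Difco nutrient agar plates containing indolmycin, read for growth after 2 days at 30C.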

Streptomyces coelicolor [2] = assay: Antimicrobial activity against Streptomyces coelicolor B725 harboring trpRS2 C(-17)A/L9F locus after 48 hrs; conditions: B725, 48 h
Method in brief: (§2)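 Agar MIC in trpRS1-null S. coelicolor B725 carrying the trpRS2 locus (93 nt upstream to 96 nt downstream of the ORF, with or without point mutations) […]. Plates are Difco nutrient agar with indicated indolmycin levels, read for growth after 48 h at 30C.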

Streptomyces coelicolor [3] = assay: Antimicrobial activity against Streptomyces coelicolor B725 harboring trpRS2 G(-13)T/H48Q locus after 48 hrs; conditions: B725, 48 h; method in brief: as §2
Streptomyces coelicolor [4] = assay: Antimicrobial activity against Streptomyces coelicolor B725 harboring trpRS2 G(-13)T locus after 48 hrs; conditions: B725, 48 h; method in brief: as §2
Streptomyces coelicolor [5] = assay: Ratio of MIC for Streptomyces coelicolor B725 harboring trpRS2 C(-17)A/L9F locus to MIC for Streptomyces coelicolor B725; method in brief: as §1
Streptomyces coelicolor [6] = assay: Ratio of MIC for Streptomyces coelicolor B725 harboring trpRS2 C(-17)A locus to MIC for Streptomyces coelicolor B725; method in brief: as §1
Streptomyces coelicolor [7] = assay: Ratio of MIC for Streptomyces coelicolor B725 harboring trpRS2 locus to MIC for Streptomyces coelicolor B725; method in brief: as §1
Streptomyces coelicolor [8] = assay: Ratio of MIC for Streptomyces coelicolor B725 harboring trpRS2 H48Q mutant ORF to MIC for Streptomyces coelicolor B725; method in brief: as §1
Streptomyces coelicolor [9] = assay: Ratio of MIC for Streptomyces coelicolor B725 harboring trpRS2 H48N mutant ORF to MIC for Streptomyces coelicolor B725; method in brief: as §1
Streptomyces coelicolor [10] = assay: Ratio of MIC for Streptomyces coelicolor B725 harboring trpRS2 Q13K mutant ORF to MIC for Streptomyces coelicolor B725; method in brief: as §1
Streptomyces coelicolor [11] = assay: Antimicrobial activity against Streptomyces coelicolor B725 harboring trpRS2 L9F/Q13K mutant ORF after 48 hrs; conditions: B725, 48 h
Method in brief: (§3)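 Agar MIC in S. coelicolor trpRS1-null strain B725. Each ORF is cloned into pIJ10257 under the constitutive ermE* promoter for equalized expression. Growth is on Difco nutrient agar with indolmycin at the indicated concentrations, 30C, 48 h. MIC is the concentration that inhibits growth.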

Streptomyces coelicolor [12] = assay: Ratio of MIC for Streptomyces coelicolor B725 harboring trpRS2 C(-17)A/H48Q locus to MIC for Streptomyces coelicolor B725; method in brief: as §1
Streptomyces coelicolor [13] = assay: Ratio of MIC for Streptomyces coelicolor B725 harboring trpRS2 L9F/H48Q mutant ORF to MIC for Streptomyces coelicolor B725; method in brief: as §1
Streptomyces coelicolor [14] = assay: Antimicrobial activity against Streptomyces coelicolor B725 harboring trpRS2 ORF after 48 hrs; conditions: B725, 48 h; method in brief: as §3
Streptomyces coelicolor [15] = assay: Antimicrobial activity against Streptomyces coelicolor B725 harboring trpRS2 H48N mutant ORF after 48 hrs; conditions: B725, 48 h; method in brief: as §3
Streptomyces coelicolor [16] = assay: Antimicrobial activity against Streptomyces coelicolor B725 harboring trpRS2 L9F/H48Q mutant ORF after 48 hrs; conditions: B725, 48 h; method in brief: as §3
Streptomyces coelicolor [17] = assay: Ratio of MIC for Streptomyces coelicolor B725 harboring trpRS2 L9F/Q13K mutant ORF to MIC for Streptomyces coelicolor B725; method in brief: as §1
Streptomyces griseus = assay: Antimicrobial activity against Streptomyces griseus after 48 hrs
Method in brief: (§4)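 Indolmycin MIC on Difco nutrient agar containing the indicated indolmycin concentrations. Spores are grown at 30C for 48 h. MIC is the lowest indolmycin concentration that prevents growth after 2 days.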

Streptomyces coelicolor [18] = assay: Antimicrobial activity against Streptomyces coelicolor B725 harboring trpRS2 C(-17)A/H48Q locus after 48 hrs; conditions: B725, 48 h; method in brief: as §2
Streptomyces coelicolor [19] = assay: Antimicrobial activity against Streptomyces coelicolor B725 harboring trpRS2 locus after 48 hrs; conditions: B725, 48 h; method in brief: as §2
Streptomyces coelicolor [20] = assay: Antimicrobial activity against Streptomyces coelicolor B725 harboring trpRS2 C(-17)A locus after 48 hrs; conditions: B725, 48 h; method in brief: as §2
Streptomyces coelicolor [21] = assay: Antimicrobial activity against trpRS1 deficient Streptomyces coelicolor B725 after 48 hrs; conditions: B725, 48 h; method in brief: as §4
Streptomyces coelicolor [22] = assay: Ratio of MIC for Streptomyces coelicolor B725 overexpressing tryptophanyl-tRNA synthetase gene to MIC for Streptomyces coelicolor B725; method in brief: as §1
Streptomyces coelicolor [23] = assay: Antimicrobial activity against Streptomyces coelicolor B725 harboring trpRS2 G(-13)T/L9F locus after 48 hrs; conditions: B725, 48 h; method in brief: as §2
Streptomyces coelicolor [24] = assay: Antimicrobial activity against wild-type Streptomyces coelicolor after 48 hrs; method in brief: as §4
Streptomyces coelicolor [25] = assay: Ratio of MIC for Streptomyces coelicolor B725 harboring trpRS2 L9F mutant ORF to MIC for Streptomyces coelicolor B725; method in brief: as §1
Streptomyces avermitilis = assay: Antimicrobial activity against Streptomyces avermitilis harboring trpRS1 homolog after 48 hrs; method in brief: as §4
Streptomyces coelicolor [26] = assay: Antimicrobial activity against Streptomyces coelicolor B725 harboring trpRS2 Q13K mutant ORF after 48 hrs; conditions: B725, 48 h; method in brief: as §3
Streptomyces coelicolor [27] = assay: Ratio of MIC for Streptomyces coelicolor B725 harboring trpRS2 G(-13)T/H48Q locus to MIC for Streptomyces coelicolor B725; method in brief: as §1
Streptomyces coelicolor [28] = assay: Antimicrobial activity against Streptomyces coelicolor B725 harboring trpRS1 ORF after 48 hrs; conditions: B725, 48 h; method in brief: as §3
Streptomyces coelicolor [29] = assay: Ratio of MIC for Streptomyces coelicolor B725 harboring trpRS2 ORF to MIC for Streptomyces coelicolor B725; method in brief: as §1
Streptomyces coelicolor [30] = assay: Antimicrobial activity against Streptomyces coelicolor B725 harboring trpRS2 H48Q mutant ORF after 48 hrs; conditions: B725, 48 h; method in brief: as §3
Streptomyces coelicolor [31] = assay: Ratio of MIC for Streptomyces coelicolor B725 harboring trpRS2 G(-13)T/L9F locus to MIC for Streptomyces coelicolor B725; method in brief: as §1
Streptomyces coelicolor [32] = assay: Antimicrobial activity against Streptomyces coelicolor B725 harboring trpRS2 L9F mutant ORF after 48 hrs; conditions: B725, 48 h; method in brief: as §3

Question: Which results are given for CNC1=NC(=O)[C@H]([C@H](C)c2c[nH]c3ccccc23)O1 [INDOMYCIN]?
Answer: fold change (FC) (Streptomyces coelicolor [1]): 20; MIC (Streptomyces coelicolor [2]): 5 µg/mL (≈ 19.4 µM); MIC (Streptomyces coelicolor [3]): > 75 µg/mL; MIC (Streptomyces coelicolor [4]): 5 µg/mL (≈ 19.4 µM); fold change (FC) (Streptomyces coelicolor [5]): 20; fold change (FC) (Streptomyces coelicolor [6]): 8; fold change (FC) (Streptomyces coelicolor [7]): 1; fold change (FC) (Streptomyces coelicolor [8]): >300; fold change (FC) (Streptomyces coelicolor [9]): >300; fold change (FC) (Streptomyces coelicolor [10]): 12; MIC (Streptomyces coelicolor [11]): 8 µg/mL (≈ 31.1 µM); fold change (FC) (Streptomyces coelicolor [12]): >300; fold change (FC) (Streptomyces coelicolor [13]): >300; MIC (Streptomyces coelicolor [14]): 0.25 µg/mL (≈ 0.972 µM); MIC (Streptomyces coelicolor [15]): > 75 µg/mL; MIC (Streptomyces coelicolor [16]): > 75 µg/mL; fold change (FC) (Streptomyces coelicolor [17]): 32; MIC (Streptomyces griseus): 15 µg/mL (≈ 58.3 µM); MIC (Streptomyces coelicolor [18]): > 75 µg/mL; MIC (Streptomyces coelicolor [19]): 0.25 µg/mL (≈ 0.972 µM); MIC (Streptomyces coelicolor [20]): 2 µg/mL (≈ 7.77 µM); MIC (Streptomyces coelicolor [21]): 0.25 µg/mL (≈ 0.972 µM); fold change (FC) (Streptomyces coelicolor [22]): 60; MIC (Streptomyces coelicolor [23]): 12 µg/mL (≈ 46.6 µM); MIC (Streptomyces coelicolor [24]): > 150 µg/mL; fold change (FC) (Streptomyces coelicolor [25]): 20; MIC (Streptomyces avermitilis): 5 µg/mL (≈ 19.4 µM); MIC (Streptomyces coelicolor [26]): 3 µg/mL (≈ 11.7 µM); fold change (FC) (Streptomyces coelicolor [27]): >300; MIC (Streptomyces coelicolor [28]): 10 µg/mL (≈ 38.9 µM); fold change (FC) (Streptomyces coelicolor [29]): 1; MIC (Streptomyces coelicolor [30]): > 75 µg/mL; fold change (FC) (Streptomyces coelicolor [31]): 48; MIC (Streptomyces coelicolor [32]): 5 µg/mL (≈ 19.4 µM)
